Ecoli tolC: blocks growth of E. coli BW25113 tolC mutant | OD615 | growth inhibition, % at 10 µM (by protocol) | 65,000 compounds, 2.2% hits | AID 573;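 active = growth inhibition at or above a cutoff equal to the mean over every tested compound plus 3 SD, cut at about 60% in these data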;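 note: growth measured after 20 h incubation at 37 °C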
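Test system – E. coli BW25113 ΔtolC::kan, tolC deletion mutant strain · Detection – OD at 615 nm · Buffer or medium – LB with kanamycin 50 µg/mL · Times – 20 h compound exposure of bacteria at 37 °C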
E coli WT exp: growth inhibitors of E. coli BW25113 wild type | OD600 absorbance | growth inhibition, % at 100 µM | 98,000 compounds, 0.15% hits;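 active = growth inhibition above about 50% at one test dose, limit read from the data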;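 note: growth measured after 20 h incubation at 37 °C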
CYP2C9 inh: blocks human cytochrome P450 2C9. CYP2C9 Supersomes, luciferin-H conversion, luminescence. inhibition, % at 5 µM. 96,000 compounds, 20% hits;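 active = blocking of liver enzyme CYP2C9 beyond about 50% at 5 µM, limit read from the data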
CYP2C9 act: increases human cytochrome P450 2C9 activity | 96,000 compounds, 1.4% hits | recombinant CYP2C9, luciferin-H conversion, luminescence; hits give high values; factor 1 = untreated enzyme, 0 = blocked | AID 1024 | activation factor at 5 µM | P11712;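 active = activation factor of 2 or more for CYP2C9 at a 5 µM dose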;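 note: 0 = sulfaphenazole-blocked wells and 1 = vehicle-only wells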
CYP2C19 inh: blocks human cytochrome P450 2C19. P33261. CYP2C19 Supersomes, luciferin-H EGE luminescence, 30 min. 96,000 compounds, 21% hits. inhibition, % at 5 µM;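 active = CYP2C19 inhibition above a set limit at 5 µM in the primary screen, cut at about 50% in these data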;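 note: plate controls were negative control wells for no effect and 2.5 mM tranylcypromine positive control for full effect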
Target sequence (P33261 whole entry, looked up): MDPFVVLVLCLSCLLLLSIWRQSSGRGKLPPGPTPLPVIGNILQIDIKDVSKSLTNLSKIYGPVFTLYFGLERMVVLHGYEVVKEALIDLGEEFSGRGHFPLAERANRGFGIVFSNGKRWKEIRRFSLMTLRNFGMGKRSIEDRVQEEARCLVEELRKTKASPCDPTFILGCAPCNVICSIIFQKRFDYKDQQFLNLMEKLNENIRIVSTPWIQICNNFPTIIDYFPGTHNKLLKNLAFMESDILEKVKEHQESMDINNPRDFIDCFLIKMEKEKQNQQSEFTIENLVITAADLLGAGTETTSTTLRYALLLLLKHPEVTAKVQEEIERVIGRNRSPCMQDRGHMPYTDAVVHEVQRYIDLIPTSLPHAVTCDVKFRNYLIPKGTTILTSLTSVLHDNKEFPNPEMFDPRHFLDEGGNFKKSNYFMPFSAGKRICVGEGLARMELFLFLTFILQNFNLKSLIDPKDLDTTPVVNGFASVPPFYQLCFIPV
CYP2C19 activ: increases human CYP2C19 enzyme activity; P33261; recombinant CYP2C19, luciferin-H EGE luminescence; hits give high values; 0 = fully inhibited enzyme, 1 = untreated enzyme; activation factor at 5 µM; 96,000 tested, under 10 active; AID 1025;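 active = activation factor of at least 2 at 5 µM in the primary screen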;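 note: 0 = wells with 2.5 mM tranylcypromine and 1 = vehicle-only wells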
Starred values were filed as active, the others as inactive; / = no result given. Hits are enriched below; roughly 29% of the tested compounds scored in any of these assays.

SMILES	Ecoli tolC	E coli WT exp	CYP2C9 inh	CYP2C9 act	CYP2C19 inh	CYP2C19 activ
Cc1cccc(OCCSc2cc(C)nc(N)n2)c1	19	3	-8	1.1	55*	0.4
CCCCN(CCCC)S(=O)(=O)c1ccc2[nH]c(=O)[nH]c2c1	/	-9	48	0.5	13	0.9
Cc1cc(-c2nnc3n2N=C(c2ccc(-c4ccccc4)cc2)CS3)n[nH]1	92*	-4	18	0.8	10	0.9
O=C(NCCOC(=O)c1ccc(C(=O)OCCNC(=O)c2ccccc2)o1)c1ccccc1	-2	1	83*	0.2	36	0.6
Cc1ccc(NC(=O)CSc2nc3ccccc3c(=O)n2CCCC(=O)N2CCCC2)cc1	11	-6	44	0.6	55*	0.5
Cc1ccc(NC(=O)CN(c2ccc3c(c2)OCO3)S(=O)(=O)c2c(C)n[nH]c2C)cc1	-5	0	/	/	/	/
COCCN(Cc1cc2ccccc2[nH]c1=O)C(=O)c1ccccc1OC	5	-3	-18	1.2	7	0.9
CC(=O)c1cccc(NS(=O)(=O)N2CCCCC2)c1	-7	1	22	0.8	60*	0.4
COc1ccccc1NC(=O)Cc1csc(NC(=S)Nc2ccccc2)n1	/	-2	66*	0.3	8	0.9
c1cncc(-c2nc(NCc3ccco3)c3ccccc3n2)c1	30	2	62*	0.4	24	0.8
CC(Nc1cc(N2CCN(C(=O)C(C)(C)C)CC2)ccc1[N+](=O)[O-])c1ccccc1 (stereo unspecified)	/	-15	50*	0.5	56*	0.4
O=C(Nc1ccc(N2CCN(C(=O)c3ccccc3)CC2)c(Cl)c1)c1ccc(Br)o1	19	-5	51*	0.5	37	0.6
O=C(NCCC1=CCCCC1)C1CCN(S(=O)(=O)c2cccc3cccnc23)CC1	26	-7	-4	1	32	0.7
COc1ccc(-c2csc(N(CCc3ccccc3)C(=O)COc3ccccc3)n2)cc1	/	-12	92*	0.1	20	0.8
CC(=O)Nc1nc(C)nc(C)c1C(C)=O	-23	-7	-1	1	1	1
Oc1c(-c2cc(-c3ccco3)[nH]n2)ccc2ccccc12	10	-8	74*	0.3	35	0.6
COc1ccc(-c2nnc(SCC(=O)N3CCCCC3)o2)cc1OC	-11	0	4	1	16	0.8
Cc1ccc(CNC(=O)CCS(=O)(=O)c2ccc(Br)s2)cc1	/	2	11	0.9	16	0.8
COc1ccc(CCN2C(=NC(=O)CCC(=O)O)SC3CS(=O)(=O)CC32)cc1 (stereo unspecified)	/	1	8	0.9	1	1
O=C(CSc1ncn[nH]1)N1CCN(S(=O)(=O)c2ccc(Cl)cc2)CC1	/	-3	45	0.5	45	0.5
CCc1c(C#N)c(SCc2c(C)noc2C)nc2c1C(=O)CC(C)(C)C2	63*	/	/	/	/	/
O=C(Nc1ccc2c(c1)OCO2)C1CCCN1C(=O)Nc1cccc(F)c1 (stereo unspecified)	2	2	20	0.8	93*	0.1
CCCCCc1c(C)nc(N2CCOCC2)[nH]c1=O	2	4	7	0.9	37	0.6
O=C(NCCOC(=O)C1COc2ccccc2O1)c1cccnc1 (stereo unspecified)	-8	-16	12	0.9	5	1
CC(C)OC(=O)c1nnn(-c2nonc2N)c1CN1CCCCCC1	-3	5	15	0.9	5	0.9
SMILES	Ecoli tolC	E coli WT exp	CYP2C9 inh	CYP2C9 act	CYP2C19 inh	CYP2C19 activ
Cc1nc(SCc2ccccc2C)n[nH]1	13	1	17	0.8	49	0.5
Cc1cc(C(=O)NCc2cc(C)n(C)n2)sc1-c1ccccc1	41	7	9	0.9	59*	0.4
CCSc1nnc(NC(NC(=O)c2ccco2)(C(F)(F)F)C(F)(F)F)s1	3	3	90*	0.1	7	0.9
Cn1cc(S(=O)(=O)Cc2ccc(F)cc2)c2ccccc21	-4	/	/	/	/	/
Cc1cccc(OCCSCc2nc3ccccc3[nH]2)c1	/	35	61*	0.4	72*	0.3
O=C(Nc1ccc(F)c(F)c1)c1cc(S(=O)(=O)N2CCN(c3ccccn3)CC2)ccc1F	/	-10	33	0.7	11	0.9
O=C(Nc1ccccc1)c1ccccc1OCC(O)CN1C(=O)c2ccccc2S1(=O)=O (stereo unspecified)	24	0	76*	0.2	63*	0.4
Cc1cc(C)c2nc(N3CCCC(C(=O)N4CCC(C(N)=O)CC4)C3)sc2c1 (stereo unspecified)	21	-6	-4	1	1	1
NNC(=O)COc1ncn(-c2ccccc2)n1	/	2	6	0.9	8	0.9
Cc1cccc(OCCCOc2cccc3cccnc23)c1C	/	15	-82	1.8	56*	0.4
Cc1ccc(NC(=S)C2=C(O)c3ccccc3N(C)S2(=O)=O)cc1	/	-10	100*	0	-10	1.1
O=C(Cn1cnnn1)Nc1ccccc1Cc1ccccc1	-18	4	/	/	/	/
CN1CCN(CCC(=O)Nc2ccccc2Cl)CC1	-4	-1	/	/	/	/
COc1ccc(/C=N/n2cnnc2SCCO)cc1OC	-3	5	18	0.8	17	0.8
COc1ccc(N2CCN(c3nc4c(c(=O)[nH]c(=O)n4C)n3Cc3ccccc3Cl)CC2)cc1	4	/	/	/	/	/
Clc1cccc(Cl)c1Cn1cnc(=NCc2ccco2)c2[nH]cnc21	/	9	77*	0.2	30	0.7
COc1ccc(OC)c(S(=O)(=O)Nc2ccccc2C(F)(F)F)c1	7	6	/	/	/	/
CCCN(CCO)Cc1ccc(Br)cc1	/	6	-15	1.1	12	0.9
CCOC(=O)CSc1nc2cc(C(=O)OC)ccc2c(=O)n1CCN1CCOCC1	/	1	12	0.9	69*	0.3
Cc1onc(-c2ccccc2Cl)c1C(=O)N1CCc2ccccc21	13	4	34	0.7	69*	0.3
c1ccc(-c2noc(CSc3nnnn3C3CCCCC3)n2)cc1	52	-4	39	0.6	28	0.7
CCc1c(C)[nH]c2ccccc2c1=O	-9	5	-372	4.7*	-14	1.1
O=C1OCCC1S(=O)(=O)c1ccc2ccccc2c1 (stereo unspecified)	1	1	-402	5*	32	0.7
COc1ccc(S(=O)(=O)Nc2ccccc2C(=O)NCc2ccco2)cc1	8	2	-7	1.1	62*	0.4
Cc1cc(C)c(S(=O)(=O)N2CCN(c3nc4c(c(=O)n(C)c(=O)n4C)n3C)CC2)c(C)c1	3	/	22	0.8	9	0.9
CCOC(=O)C1CCCN(S(=O)(=O)c2cccs2)C1 (stereo unspecified)	-5	0	17	0.8	32	0.7

Bioassay records (PubChem BioAssay)
